The test system of data set [1] is Candida albicans. The data set can be described thus: Fungicidal activity against Candida albicans 885-653 after 6 hrs. The settings on record: 885-653, 6 h. The format is functional. The procedure, abridged:
(§1)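 Tubes of test compound (5 to 500 per ml, 1 mL in nutrient agar) with fungi were incubated at 26 °C for 6 h. Inocula were then prepared in Sabouraud dextrose broth and incubated at 26 °C. The fungicidal concentration is the one giving total cell death.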

The test system of data set [2] is Candida albicans. Kind of data set: Antifungal activity against Candida albicans 885-653 measured every 24 hrs for 14 days by conventional dilution method. The format is functional. The essentials:
(§2)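 Dilution assay in Sabouraud dextrose broth, inoculum 2 × 10^3–4 cfu/ml. MIC is the lowest concentration with no visible growth after 14 days of incubation. Run alongside a positive growth control and standard drug controls. Tests in duplicate, repeated twice.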

Data set [3] deals with Pseudomonas aeruginosa. The data set can be described thus: Antibacterial activity against Pseudomonas aeruginosa 9027 measured every 24 hrs for 5 days by conventional dilution method. The format is functional. The procedure, abridged: (§3)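 Broth dilution in nutrient broth, inoculum 3 × 10⁵ cfu/ml. MIC is the lowest concentration showing no growth, read visually every 24 h over 5 days. Run alongside a positive growth control and standard drug controls. Tests in duplicate, repeated twice.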

In data set [4] the test system is Escherichia coli. Kind of data set: Antibacterial activity against Escherichia coli F-50 measured every 24 hrs for 5 days by conventional dilution method. The format is functional. The procedure, abridged:
as §3

Data set [5] concerns Bacillus cereus. The data set can be described thus: Antibacterial activity against Bacillus cereus 8035 measured every 24 hrs for 5 days by conventional dilution method. The format is functional. The essentials:
as §3

In data set [6] the test system is Staphylococcus aureus. The data set can be described thus: Bactericidal activity against Staphylococcus aureus 209p after 4 hrs. The format is functional. The procedure, abridged: (§4)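 Tubes contained 1 mL test compound in nutrient agar, 5 to 500 per ml. Bacteria in normal saline broth (3 × 10⁵ cfu/ml, 1 mL) were added and held 4 h, then transferred onto meal-peptone agar plates and incubated at 37 °C. MBC is the dilution giving total cell death.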

For data set [7], the system named is Escherichia coli. Kind of data set: Bactericidal activity against Escherichia coli F-50 after 4 hrs. The format is functional. The settings on record: F-50, 4 h. The essentials:
as §4

Data set [8] can be described thus: Acute toxicity in ip dosed mouse. The format is organism-based. The conditions noted are these: in vivo. The essentials: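 Mice; each compound given at 5 dose levels, 10 animals per dose (n = 50 per compound). Animals observed for 72 h; toxicity expressed as average lethal dose (LD50) calculated from mortality across dose groups.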
The test system of data set [9] is Trichophyton mentagrophytes. Kind of data set: Fungicidal activity against Trichophyton mentagrophytes after 6 hrs. The format is functional. The essentials: as §1
Data set [10] has as its system Aspergillus niger. The data set can be described thus: Fungicidal activity against Aspergillus niger BKMF-1119 after 6 hrs. The format is functional. The settings on record: BKMF-1119, 6 h. The procedure, abridged:
as §1

Data set [11] deals with Trichophyton mentagrophytes. The data set can be described thus: Antifungal activity against Trichophyton mentagrophytes measured every 24 hrs for 14 days by conventional dilution method. The format is functional. The essentials:
as §2

In data set [12] the test system is Pseudomonas aeruginosa. The data set can be described thus: Bactericidal activity against Pseudomonas aeruginosa 9027 after 4 hrs. The conditions noted are these: Pseudomonas aeruginosa, 9027, 4 h. The format is functional. The procedure, abridged:
as §4

Data set [13] has as its system Staphylococcus aureus. Kind of data set: Antibacterial activity against Staphylococcus aureus 209p measured every 24 hrs for 5 days by conventional dilution method. The format is functional. The procedure, abridged: as §3
Data set [14] concerns Bacillus cereus. The data set can be described thus: Bactericidal activity against Bacillus cereus 8035 after 4 hrs. The format is functional. The conditions noted are these: Bacillus cereus, 8035, 4 h. The procedure, abridged: as §4
Data set [15] deals with Aspergillus niger. Kind of data set: Antifungal activity against Aspergillus niger BKMF-1119 measured every 24 hrs for 14 days by conventional dilution method. The format is functional. The essentials:
as §2

This note sets out measurements from ChEMBL document CHEMBL2407024, “Antimicrobial activity of imidazo[1,5-a]quinoxaline derivatives with pyridinium moiety” (Eur J Med Chem, 2013).

The MFC is the lowest tested concentration that kills the fungus rather than only halting it. Read a high MFC as less potent killing. The term MIC denotes the lowest concentration found to suppress growth. A low value points to a more susceptible organism. By MBC is commonly meant the lowest tested concentration that kills the bacteria rather than only halting them. Low readings indicate greater bactericidal potency, high ones weaker bactericidal potency. What is called LD50 is the dose expected to kill half of the subjects tested. High values mean lower toxicity, low ones greater toxicity.

A value given as a limit tells only on which side of the number the result lay.

Consider `CCCCCCCCC[n+]1cccc(-c2nc(-c3ccccc3)c3c(=O)n(CCCCCC)c4ccccc4n23)c1.[I-]`, for which the MFC against Candida albicans [1] is 500 µg/mL; in data set [9], over 500 µg/mL; against Aspergillus niger [10] it was over 500 µg/mL. The MIC was 500 µg/mL against Candida albicans [2]; over 500 µg/mL with Pseudomonas aeruginosa [3]; over 500 µg/mL in the data set with Escherichia coli [4]; 0.78 µg/mL in the data set with Bacillus cereus [5]; over 500 µg/mL in [11]; 0.78 µg/mL against Staphylococcus aureus [13]. For the same compound, in the data set on Aspergillus niger [15], the MIC is over 500 µg/mL. Further, the MBC was 5 µg/mL in the data set with Staphylococcus aureus [6], over 500 µg/mL in the data set on Escherichia coli [7], over 500 µg/mL in the data set with Pseudomonas aeruginosa [12] and 500 µg/mL in the data set on Bacillus cereus [14]. The LD50 in data set [8] was 52.5 mg/kg.
Regarding `CCCCCCCCCn1c(=O)c2c(-c3ccccc3)nc(-c3ccc[n+](CCCCCCCCC)c3)n2c2ccccc21.[I-]`, the MFC (against Candida albicans [1]; in [9]; in the data set with Aspergillus niger [10]) was over 500 µg/mL each time. The MIC in the data set on Candida albicans [2] is over 500 µg/mL; against Pseudomonas aeruginosa [3], over 500 µg/mL; against Escherichia coli [4] it was over 500 µg/mL; in the data set on Bacillus cereus [5], 7.8 µg/mL; in [11], over 500 µg/mL; with Staphylococcus aureus [13], 7.8 µg/mL. In the data set on Aspergillus niger [15], this compound displayed an MIC of over 500 µg/mL. In addition, the MBC with Staphylococcus aureus [6] is 500 µg/mL; in the data set with Escherichia coli [7], over 500 µg/mL; in the data set with Pseudomonas aeruginosa [12], over 500 µg/mL; against Bacillus cereus [14], over 500 µg/mL.
In the case of `CCCCCCCCCn1c(=O)c2c(-c3ccccc3)nc(-c3ccc[n+](CCCCCCCCC)c3)n2c2ccccc21.[Br-]`, the MFC in the data set on Candida albicans [1] was 500 µg/mL; in [9], over 500 µg/mL; against Aspergillus niger [10] it was over 500 µg/mL. Also, the MIC in the data set with Candida albicans [2] was 50 µg/mL; in the data set with Pseudomonas aeruginosa [3], over 500 µg/mL; with Escherichia coli [4], over 500 µg/mL; with Bacillus cereus [5] it was 6.3 µg/mL; in data set [11], 500 µg/mL; in the data set with Staphylococcus aureus [13] it was 1.5 µg/mL. In addition, the MIC against Aspergillus niger [15] is over 500 µg/mL. Moreover, the MBC against Staphylococcus aureus [6] is 50 µg/mL; against Escherichia coli [7] it was over 500 µg/mL; against Pseudomonas aeruginosa [12], over 500 µg/mL; with Bacillus cereus [14], 500 µg/mL.
For `CCCCCCn1c(=O)c2c(-c3ccccc3)nc(-c3ccc[n+](Cc4ccccc4)c3)n2c2ccccc21.[Cl-]`, the MFC in the data set on Candida albicans [1] is 500 µg/mL; in [9], over 500 µg/mL; with Aspergillus niger [10], over 500 µg/mL. Further, the MIC is 7.8 µg/mL against Candida albicans [2]; over 500 µg/mL in the data set on Pseudomonas aeruginosa [3]; over 500 µg/mL in the data set on Escherichia coli [4]; 6.3 µg/mL in the data set on Bacillus cereus [5]; 500 µg/mL in data set [11]; 0.97 µg/mL against Staphylococcus aureus [13]. Further, in the data set with Aspergillus niger [15], the MIC was over 500 µg/mL. For the same compound, the MBC against Staphylococcus aureus [6] was 50 µg/mL; against Escherichia coli [7] it was over 500 µg/mL; against Pseudomonas aeruginosa [12], over 500 µg/mL; against Bacillus cereus [14] it was over 500 µg/mL. In addition, the LD50 in data set [8] was 61.1 mg/kg.
`CCCCCCCCC[n+]1cccc(-c2nc(-c3ccccc3)c3c(=O)n(CCCCCC)c4ccccc4n23)c1.[Br-]`: the values for the MFC (in the data set on Candida albicans [1]; in data set [9]; with Aspergillus niger [10]) were 50 µg/mL, 250 µg/mL and over 500 µg/mL, respectively. Besides, the MIC in the data set with Candida albicans [2] was 0.97 µg/mL; in the data set with Pseudomonas aeruginosa [3], over 500 µg/mL; in the data set on Escherichia coli [4], 500 µg/mL; against Bacillus cereus [5], 0.97 µg/mL; in [11], 250 µg/mL; in the data set with Staphylococcus aureus [13] it was 0.97 µg/mL. Also, in the data set on Aspergillus niger [15], the MIC is over 500 µg/mL. The MBC is 5 µg/mL against Staphylococcus aureus [6], 500 µg/mL against Escherichia coli [7], over 500 µg/mL against Pseudomonas aeruginosa [12] and 50 µg/mL in the data set with Bacillus cereus [14]. The same compound came in with an LD50 in [8] of 120 mg/kg.
As to `CCCCCCCCCn1c(=O)c2c(-c3ccccc3)nc(-c3ccc[n+](Cc4ccccc4)c3)n2c2ccccc21.[Cl-]`, the values for the MFC (against Candida albicans [1]; in data set [9]; in the data set on Aspergillus niger [10]) were 500 µg/mL, over 500 µg/mL and over 500 µg/mL, respectively. Also, the MIC in the data set on Candida albicans [2] is 3.9 µg/mL; against Pseudomonas aeruginosa [3] it was over 500 µg/mL; in the data set with Escherichia coli [4], over 500 µg/mL; in the data set with Bacillus cereus [5], 12.5 µg/mL; in [11], 500 µg/mL; in the data set with Staphylococcus aureus [13] it was 1.95 µg/mL. In addition, the MIC against Aspergillus niger [15] was over 500 µg/mL. Further, the MBC is 50 µg/mL in the data set with Staphylococcus aureus [6], over 500 µg/mL with Escherichia coli [7], over 500 µg/mL in the data set with Pseudomonas aeruginosa [12] and over 500 µg/mL with Bacillus cereus [14].
